Source: ChEMBL document CHEMBL5724801, “EUbOPEN Chemogenomics Library - Multiplex” (2024)
“And” between values parts separate entries of the source, which are not always exact repeats. Equal values may be shown once.

Tested on: Fibroblast
Experiment: Multiplex assay against human fibroblast
Type: toxicity, cell-based
In short: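 Four dyes were applied at seeding to live cells: Hoechst33342, BioTracker Green Microtubule Cytoskeleton Dye, MitoTracker Red and Annexin V Alexa Fluor 680. Imaging after compound addition used a CQ1 microscope at 37°C and 5% CO2. CellPathfinder machine-learning gating then sorted cells into Hoechst high-intensity objects or normal cells, normal cells into healthy, pyknosed or fragmented nuclei, and pyknosed cells into mitotic or apoptotic, with tubulin, mitochondrial-mass and membrane-permeability phenotypes given as per cents of healthy-nucleus cells.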

[1] = 12 h, 1 µM, compound concentration 1 uM
[2] = 12 h, 10 µM, compound concentration 10 uM
[3] = 24 h, 1 µM, compound concentration 1 uM
[4] = 24 h, 10 µM, compound concentration 10 uM
[5] = 48 h, 1 µM, compound concentration 1 uM
[6] = 48 h, 10 µM, compound concentration 10 uM

With Cc1[nH]nc2ccc(-c3cncc(OCC(N)Cc4c[nH]c5ccccc45)c3)cc12 (stereo not given) the “Population Apoptotic (%)” value [1] was 18.11% and 24.66%, the “Population Fragmented Nuclei (%)” value [1] was 16.11% and 10.36% and the “Population Healthy Nuclei (%)” value [1] was 41.28% and 56.76%. The “Population Hoechst High Intensity Objects (%)” value [1] was 0%, the “Population Membrane Permeable-Phenotype (%)” value [1] was 3.25% and 3.97% and the “Population Mitochondria Different-Phenotype (%)” value [1] was 17.07% and 15.08%. The “Population Mitotic Cells (%)” value [1] was 81.89% and 75.34%, the “Population Normal (%)” value [1] was 100% and the “Population Pyknosed Nuclei (%)” value [1] was 42.62% and 32.88%. The “Population Tubulin-Different-Phenotype (%)” value [1] was 23.58% and 29.37%, the “Total Cell Count” value [1] was 298 and 222 and the “Population Apoptotic (%)” value [2] was 73.46% and 80.82%. For the same compound, the “Population Fragmented Nuclei (%)” value [2] was 20.65% and 12.77%, the “Population Healthy Nuclei (%)” value [2] was 11.29% and 2.66% and the “Population Hoechst High Intensity Objects (%)” value [2] was 0% and 0.27%. The “Population Membrane Permeable-Phenotype (%)” value [2] was 2.86% and 10%, the “Population Mitochondria Different-Phenotype (%)” value [2] was 5.71% and 10% and the “Population Mitotic Cells (%)” value [2] was 26.54% and 19.18%. For the same compound, the “Population Normal (%)” value [2] was 100% and 99.73%, the “Population Pyknosed Nuclei (%)” value [2] was 68.06% and 84.57% and the “Population Tubulin-Different-Phenotype (%)” value [2] was 22.86% and 10%. For the same compound, the “Total Cell Count” value [2] was 310 and 377, the “Population Apoptotic (%)” value [3] was 27.83% and 30.77% and the “Population Fragmented Nuclei (%)” value [3] was 13.42% and 3.92%. For the same compound, the “Population Healthy Nuclei (%)” value [3] was 47.99% and 64.22%, the “Population Hoechst High Intensity Objects (%)” value [3] was 0% and the “Population Membrane Permeable-Phenotype (%)” value [3] was 0.7% and 2.29%. For the same compound, the “Population Mitochondria Different-Phenotype (%)” value [3] was 10.49% and 14.5%, the “Population Mitotic Cells (%)” value [3] was 72.17% and 69.23% and the “Population Normal (%)” value [3] was 100%. The “Population Pyknosed Nuclei (%)” value [3] was 38.59% and 31.86%, the “Population Tubulin-Different-Phenotype (%)” value [3] was 18.88% and 22.14% and the “Total Cell Count” value [3] was 298 and 204. The “Population Apoptotic (%)” value [4] was 65.94% and 93.38%, the “Population Fragmented Nuclei (%)” value [4] was 25.98% and 13.12% and the “Population Healthy Nuclei (%)” value [4] was 19.69% and 18.55%. The “Population Hoechst High Intensity Objects (%)” value [4] was 0%, the “Population Membrane Permeable-Phenotype (%)” value [4] was 10% and 14.63% and the “Population Mitochondria Different-Phenotype (%)” value [4] was 6% and 7.32%. For the same compound, the “Population Normal (%)” value [4] was 100%, the “Population Pyknosed Nuclei (%)” value [4] was 54.33% and 68.33% and the “Population Tubulin-Different-Phenotype (%)” value [4] was 24% and 48.78%. For the same compound, the “Total Cell Count” value [4] was 254 and 221, the “Population Apoptotic (%)” value [5] was 32.98% and 38.18% and the “Population Fragmented Nuclei (%)” value [5] was 11.28% and 7.22%. For the same compound, the “Population Healthy Nuclei (%)” value [5] was 53.38% and 64.43%, the “Population Hoechst High Intensity Objects (%)” value [5] was 0% and the “Population Membrane Permeable-Phenotype (%)” value [5] was 0% and 3.2%. For the same compound, the “Population Mitochondria Different-Phenotype (%)” value [5] was 17.61% and 10.4%, the “Population Mitotic Cells (%)” value [5] was 67.02% and 61.82% and the “Population Normal (%)” value [5] was 100%. For the same compound, the “Population Pyknosed Nuclei (%)” value [5] was 35.34% and 28.35%, the “Population Tubulin-Different-Phenotype (%)” value [5] was 13.38% and 9.6% and the “Total Cell Count” value [5] was 266 and 194. For the same compound, the “Population Apoptotic (%)” value [6] was 40.43% and 95.45%, the “Population Fragmented Nuclei (%)” value [6] was 31.02% and 56.65% and the “Population Healthy Nuclei (%)” value [6] was 47.22% and 30.64%. For the same compound, the “Population Hoechst High Intensity Objects (%)” value [6] was 0%, the “Population Membrane Permeable-Phenotype (%)” value [6] was 5.88% and 11.32% and the “Population Mitochondria Different-Phenotype (%)” value [6] was 31.37% and 37.74%. For the same compound, the “Population Normal (%)” value [6] was 100%, the “Population Pyknosed Nuclei (%)” value [6] was 21.76% and 12.72% and the “Population Tubulin-Different-Phenotype (%)” value [6] was 35.29% and 66.04%. The “Total Cell Count” value [6] was 216 and 173.

In the case of CN1CCN(c2cc(-c3ccccc3)nc(N)n2)CC1, the “Population Apoptotic (%)” value [1] is reported as 47% and 37%, the “Population Fragmented Nuclei (%)” value [1] is reported as 15% and 28% and the “Population Healthy Nuclei (%)” value [1] is reported as 68% and 45%. The “Population Hoechst High Intensity Objects (%)” value [1] was 2% and 5%, the “Population Membrane Permeable-Phenotype (%)” value [1] was 1% and 11% and the “Population Mitochondria Different-Phenotype (%)” value [1] was 10% and 11%. For the same compound, the “Population Mitotic Cells (%)” value [1] was 52% and 62%, the “Population Normal (%)” value [1] was 97% and 94% and the “Population Pyknosed Nuclei (%)” value [1] was 15% and 26%. For the same compound, the “Population Tubulin-Different-Phenotype (%)” value [1] was 25% and 66%, the “Total Cell Count” value [1] was 135 and 97 and the “Population Apoptotic (%)” value [2] was 48% and 36%. The “Population Fragmented Nuclei (%)” value [2] was 16% and 40%, the “Population Healthy Nuclei (%)” value [2] was 67% and 36% and the “Population Hoechst High Intensity Objects (%)” value [2] was 2% and 7%. For the same compound, the “Population Membrane Permeable-Phenotype (%)” value [2] was 0% and 10%, the “Population Mitochondria Different-Phenotype (%)” value [2] was 6% and 12% and the “Population Mitotic Cells (%)” value [2] was 51% and 64%. The “Population Normal (%)” value [2] was 97% and 92%, the “Population Pyknosed Nuclei (%)” value [2] was 15% and 22% and the “Population Tubulin-Different-Phenotype (%)” value [2] was 44% and 67%. For the same compound, the “Total Cell Count” value [2] was 216 and 118, the “Population Apoptotic (%)” value [3] was 75% and 47% and the “Population Fragmented Nuclei (%)” value [3] was 17% and 36%. The “Population Healthy Nuclei (%)” value [3] was 65% and 44%, the “Population Hoechst High Intensity Objects (%)” value [3] was 2% and the “Population Membrane Permeable-Phenotype (%)” value [3] was 1% and 8%. The “Population Mitochondria Different-Phenotype (%)” value [3] was 3% and 8%, the “Population Mitotic Cells (%)” value [3] was 25% and 52% and the “Population Normal (%)” value [3] was 97%. For the same compound, the “Population Pyknosed Nuclei (%)” value [3] was 16% and 18%, the “Population Tubulin-Different-Phenotype (%)” value [3] was 19% and 50% and the “Total Cell Count” value [3] was 145 and 106. For the same compound, the “Population Apoptotic (%)” value [4] was 41% and 29%, the “Population Fragmented Nuclei (%)” value [4] was 12% and 33% and the “Population Healthy Nuclei (%)” value [4] was 70% and 43%. For the same compound, the “Population Hoechst High Intensity Objects (%)” value [4] was 2%, the “Population Membrane Permeable-Phenotype (%)” value [4] was 1% and 4% and the “Population Mitochondria Different-Phenotype (%)” value [4] was 6%. For the same compound, the “Population Mitotic Cells (%)” value [4] was 58% and 70%, the “Population Normal (%)” value [4] was 97% and the “Population Pyknosed Nuclei (%)” value [4] was 17% and 23%. The “Population Tubulin-Different-Phenotype (%)” value [4] was 41% and 64%, the “Total Cell Count” value [4] was 213 and 107 and the “Population Apoptotic (%)” value [5] was 70% and 50%. The “Population Fragmented Nuclei (%)” value [5] was 22% and 36%, the “Population Healthy Nuclei (%)” value [5] was 62% and 49% and the “Population Hoechst High Intensity Objects (%)” value [5] was 2% and 3%. For the same compound, the “Population Membrane Permeable-Phenotype (%)” value [5] was 0% and 2%, the “Population Mitochondria Different-Phenotype (%)” value [5] was 2% and 6% and the “Population Mitotic Cells (%)” value [5] was 30% and 50%. The “Population Normal (%)” value [5] was 97% and 96%, the “Population Pyknosed Nuclei (%)” value [5] was 15% and 14% and the “Population Tubulin-Different-Phenotype (%)” value [5] was 20% and 54%. For the same compound, the “Total Cell Count” value [5] was 137 and 101, the “Population Apoptotic (%)” value [6] was 40% and 66% and the “Population Fragmented Nuclei (%)” value [6] was 26% and 50%. The “Population Healthy Nuclei (%)” value [6] was 58% and 39%, the “Population Hoechst High Intensity Objects (%)” value [6] was 3% and the “Population Membrane Permeable-Phenotype (%)” value [6] was 0% and 9%. For the same compound, the “Population Mitochondria Different-Phenotype (%)” value [6] was 0% and 9%, the “Population Mitotic Cells (%)” value [6] was 59% and 33% and the “Population Normal (%)” value [6] was 96%. The “Population Pyknosed Nuclei (%)” value [6] was 14% and 10%, the “Population Tubulin-Different-Phenotype (%)” value [6] was 31% and 60% and the “Total Cell Count” value [6] was 227 and 114.
